From ChEMBL document CHEMBL1149415, “Discovery and structure-activity relationship of antagonists of B-cell lymphoma 2 family proteins with chemopotentiation activity in vitro and in vivo” (J Med Chem, 2006) come the findings set out here.

The target in assay [1] is T1, Bcl-2-like protein 1 (Homo sapiens, UniProt Q07817). The assay can be described thus: Binding affinity to Bcl-XL by fluorescence polarization assay.
The target of assay [2] is T1, Bcl-2-like protein 1. The assay can be described thus: Activity towards mouse FL5.12 cell line transfected with Bcl-XL in presence of 3% fetal bovine serum. It is filed as functional. In outline: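 Bcl-XL-transfected murine FL5.12 (IL-3 dependent) grown in RPMI with 10% FBS and WEHI-3B conditioned medium as the IL-3 source. Switched to IL-3-depleted, FBS-free medium for 2 days. Then placed in gelatin assay medium (3.4 mg/mL bovine gelatin) or 3% FBS assay medium. Serial compound dilutions added for 24 h. Viability read by MTS or CellTiter-Glo; duplicate values per determination; EC50.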

Assay [3] concerns the target Induced myeloid leukemia cell differentiation protein Mcl-1 (Homo sapiens, UniProt Q07820). The assay can be described thus: Binding affinity to Mcl1.
For assay [4], the target named is T1, Bcl-2-like protein 1. As to the kind of experiment: Binding affinity to Bcl-XL in 1% human serum by fluorescence polarization assay.
Assay [5] concerns A549. As to the kind of experiment: Antiproliferative activity against human A549 lung carcinoma cell xenograft tumor model in scid mice in presence of paclitaxel at MTD. It is filed as functional. In outline: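 A549 cells (5 × 10⁶ in 50% Matrigel) inoculated subcutaneously into flank; groups of equal tumor size (N = 10) assigned at ~250 mm³ (day 15). Dosing ip: agent 75 mg/kg/day days 16-36 in 5% Tween 80/20% PEG/75% 0.1 M NaPO₄ pH ~4.0; paclitaxel 30 mg/kg/day days 16, 20, 24. Calipers twice weekly, V = L × W²; %ILS as median time to 1 cm³.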

Assay [6] concerns A549. The assay can be described thus: Effect on viability of human A549 lung carcinoma cells at 20 uM after 48h by MTS assay in presence of 10% fetal bovine serum. The class given is functional, cell-based. In outline:
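A549 seeded in DMEM with 5% FBS the day before. Medium removed and UV-C applied (start 32 mJ/cm², halved each step), then compound added in DMEM with 10% FBS. Viability by MTS at 48 h post-exposure, expressed as percent of untreated samples.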

The test system of assay [7] is A549. As to the kind of experiment: Effect of viability of human A549 lung carcinoma cells at 20uM after 48h by MTS assay in presence of paclitaxel. The class given is functional, cell-based. In outline: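 A549 seeded in DMEM with 5% FBS the day before. Pretreated 48 h with paclitaxel serial 3-fold dilutions from 20 nM, then coincubated 48 h with paclitaxel plus compound in DMEM with 0.34% gelatin (serum-free). Viability by MTS, normalized to untreated cells.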

The target in another assay is T2, Bcl-2-like protein 2 (Homo sapiens, UniProt Q92843).
T2 sequence (Q92843 whole entry): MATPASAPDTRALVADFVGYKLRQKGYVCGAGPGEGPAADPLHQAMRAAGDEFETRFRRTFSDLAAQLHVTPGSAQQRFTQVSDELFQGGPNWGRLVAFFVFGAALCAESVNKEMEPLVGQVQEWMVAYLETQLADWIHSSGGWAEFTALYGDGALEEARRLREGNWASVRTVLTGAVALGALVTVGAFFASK
As to the kind of experiment: Binding affinity to Bclw.

Assay [8] deals with Apoptosis regulator Bcl-2 (Homo sapiens, UniProt P10415). As to the kind of experiment: Binding affinity to Bcl2 by fluorescence polarization assay.
Chain of Apoptosis regulator Bcl-2 (P10415 whole entry, the tested form may be a part): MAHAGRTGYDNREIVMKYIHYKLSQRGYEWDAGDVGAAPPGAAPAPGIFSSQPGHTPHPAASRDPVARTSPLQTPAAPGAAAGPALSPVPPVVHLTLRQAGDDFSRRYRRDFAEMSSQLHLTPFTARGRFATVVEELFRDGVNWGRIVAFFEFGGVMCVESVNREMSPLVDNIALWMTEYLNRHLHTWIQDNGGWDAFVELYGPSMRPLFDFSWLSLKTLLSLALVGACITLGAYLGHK
Another assay addresses Albumin (Homo sapiens, UniProt P02768). As to the kind of experiment: Binding affinity for human serum albumin domain III.

The structures appear in SMILES notation. Calls of active or inactive are those of the source. The rule behind the calls is not given here.

T1 sequence (Q07817 whole entry): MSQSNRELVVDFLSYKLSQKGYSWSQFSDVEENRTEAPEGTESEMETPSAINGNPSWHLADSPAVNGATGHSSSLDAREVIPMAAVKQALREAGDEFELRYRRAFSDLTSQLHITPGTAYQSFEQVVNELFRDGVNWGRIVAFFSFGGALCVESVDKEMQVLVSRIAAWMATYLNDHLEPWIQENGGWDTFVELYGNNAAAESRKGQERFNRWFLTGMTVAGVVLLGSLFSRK
Chain of Induced myeloid leukemia cell differentiation protein Mcl-1 (Q07820 whole entry): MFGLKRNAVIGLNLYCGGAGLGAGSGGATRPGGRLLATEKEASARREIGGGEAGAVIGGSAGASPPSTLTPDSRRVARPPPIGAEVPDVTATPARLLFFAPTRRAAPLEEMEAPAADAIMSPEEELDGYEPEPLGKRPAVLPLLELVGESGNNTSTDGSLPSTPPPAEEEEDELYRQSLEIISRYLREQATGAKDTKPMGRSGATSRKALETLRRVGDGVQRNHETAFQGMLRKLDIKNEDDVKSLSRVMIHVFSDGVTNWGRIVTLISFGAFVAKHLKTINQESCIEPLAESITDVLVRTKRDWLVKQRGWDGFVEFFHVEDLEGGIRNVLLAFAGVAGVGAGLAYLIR
Chain of Albumin (P02768 whole entry, the tested form may be a part): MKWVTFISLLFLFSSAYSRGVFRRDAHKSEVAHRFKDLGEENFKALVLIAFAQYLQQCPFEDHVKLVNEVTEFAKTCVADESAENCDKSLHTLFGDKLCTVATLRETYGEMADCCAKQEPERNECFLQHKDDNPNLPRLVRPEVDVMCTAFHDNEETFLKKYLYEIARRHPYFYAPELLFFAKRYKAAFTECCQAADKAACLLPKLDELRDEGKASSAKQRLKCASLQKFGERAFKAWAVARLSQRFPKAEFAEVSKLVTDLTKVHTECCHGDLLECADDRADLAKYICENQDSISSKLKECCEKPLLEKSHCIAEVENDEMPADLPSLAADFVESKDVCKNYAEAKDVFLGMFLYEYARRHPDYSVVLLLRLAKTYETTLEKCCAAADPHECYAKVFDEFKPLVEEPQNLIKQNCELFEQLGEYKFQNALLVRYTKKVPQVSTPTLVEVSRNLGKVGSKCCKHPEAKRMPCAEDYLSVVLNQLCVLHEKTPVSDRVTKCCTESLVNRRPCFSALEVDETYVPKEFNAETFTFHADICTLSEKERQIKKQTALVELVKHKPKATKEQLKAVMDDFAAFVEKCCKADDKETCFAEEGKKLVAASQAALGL

With `CN(C)CC[C@H](CSc1ccccc1)Nc1ccc(S(=O)(=O)NC(=O)c2ccc(N3CCC(C)(C)CC3)cc2)cc1[N+](=O)[O-]`, the Ki at Bcl-2-like protein 1 [1] was 0.8 nM; on Bcl-2-like protein 1 [4], 360 nM; in assay [8], 67 nM. Besides, the EC50 on Bcl-2-like protein 1 [2] came to 5100 nM. The Kd in [3] was above 10000 nM; on Bcl-2-like protein 2, 459 nM; at Albumin, 13600 nM. For the same compound, the Activity in the assay on A549 [5] is on record as 75%. Further, the result with A549 [6] and in the assay on A549 [7] was Active.
